For 13 molecules, Activity results are on record in ChEMBL document CHEMBL1687892, “Potent agonists of the protease activated receptor 2 (PAR2)” (J Med Chem, 2011).

The source made the active and inactive calls. No cut-off for these calls is given here.

What all share (type): functional, cell-based
Test [1] has as its target Proteinase-activated receptor 2 (Homo sapiens) (UniProt P55085). The experiment in a line: Agonist activity at PAR2 in human 16HBE14o cells assessed as activated cells at 100 uM by intracellular calcium mobilization fura-2-AM assay. The essentials:
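16HBE14o- cells were grown 5–7 days on matrix-coated coverslips, loaded with fura-2, and imaged by digital microscopy over 3 min (80–100 cells). A cell counted as activated if [Ca2+]i rose to ≥200 nM from a resting 50–75 nM, scored as % of cells. Doses ran from 100 μM down to 250 nM. EC50 came from % responding. Mean ± SEM, N ≥ 2 at 100 μM, N ≥ 4 otherwise.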

Test [2] shares this target. In words: Agonist activity at PAR2 in human 16HBE14o cells assessed as increase in intracellular calcium levels at […] by in vitro physiological response assay.
Test [3] has the same target. In words: Agonist activity at PAR2 in human 16HBE14o cells assessed as activated cells at […] by intracellular calcium mobilization fura-2-AM assay.
Test [4] shares this target. In words: Agonist activity at human PAR2 expressed in rat kNRK cells assessed as increase in intracellular calcium levels at 5 uM by fura-2-AM dye based digital imaging microscopy. The essentials: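 Cells transfected with human PAR2 (HeLa-PAR2 or kNRK-PAR2) were compared with low-expressing or plasmid-control cells of the same line. Cells were grown on matrix-coated coverslips and loaded with fura-2. 5 μM agonist was added, and mean [Ca2+]i of all cells in the field (~90) was imaged every 0.6 s, ± SEM.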

Test [5] shares this target. In words: Agonist activity at human PAR2 expressed in human HeLa cells assessed as increase in intracellular calcium levels at 5 uM by fura-2-AM dye based digital imaging microscopy.

Chain of Proteinase-activated receptor 2 (Homo sapiens) (P55085 whole entry): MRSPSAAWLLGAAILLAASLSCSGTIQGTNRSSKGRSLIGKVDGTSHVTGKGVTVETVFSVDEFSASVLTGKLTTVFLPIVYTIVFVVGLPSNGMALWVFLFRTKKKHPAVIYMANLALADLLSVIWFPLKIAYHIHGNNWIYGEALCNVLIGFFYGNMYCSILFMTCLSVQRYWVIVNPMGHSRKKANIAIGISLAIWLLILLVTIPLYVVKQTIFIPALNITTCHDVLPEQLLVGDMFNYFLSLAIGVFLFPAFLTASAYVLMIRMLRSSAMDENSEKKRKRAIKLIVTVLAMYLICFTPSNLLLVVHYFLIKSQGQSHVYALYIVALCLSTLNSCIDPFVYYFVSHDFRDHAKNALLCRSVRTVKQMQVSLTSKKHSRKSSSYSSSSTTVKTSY

For the molecule `CC[C@H](C)[C@H](NC(=O)[C@H](CC(C)C)NC(=O)COCC(=O)O)C(=O)NCC(=O)N[C@@H](CCCNC(=N)N)C(=O)N[C@@H](CC(C)C)C(N)=O`, in test [1], the Activity is 0%.
`CC[C@H](C)[C@H](NC(=O)[C@H](CC(C)C)NC(=O)c1ccnc(N)c1)C(=O)NCC(=O)N[C@@H](CCCNC(=N)N)C(=O)N[C@@H](CC(C)C)C(N)=O`: the outcome in test [2] and in test [3] was inactive. In test [1], the result was Active.
In the case of `CC[C@H](C)[C@H](NC(=O)[C@H](CC(C)C)NC(=O)c1cccnc1O)C(=O)NCC(=O)N[C@@H](CCCNC(=N)N)C(=O)N[C@@H](CC(C)C)C(N)=O`, the Activity in test [1] is 0%.
For `CC[C@H](C)[C@H](NC(=O)[C@H](CC(C)C)NC(=O)c1cccnc1N)C(=O)NCC(=O)N[C@@H](CCCNC(=N)N)C(=O)N[C@@H](CC(C)C)C(N)=O`, the result in test [2] and in test [3] was inactive. Also, the outcome in test [1] was Active.
As to `CC[C@H](C)[C@H](NC(=O)[C@H](CC(C)C)NC(=O)CCN1CCCCC1)C(=O)NCC(=O)N[C@@H](CCCNC(=N)N)C(=O)N[C@@H](CC(C)C)C(N)=O`, the Activity in test [1] amounted to 0%.
As to `CC[C@H](C)[C@H](NC(=O)[C@H](CC(C)C)NC(=O)c1csc(N)n1)C(=O)NCC(=O)N[C@@H](CCCNC(=N)N)C(=O)N[C@@H](CC(C)C)C(N)=O`, the result in test [4] and in test [5] was Active.
On to `CC[C@H](C)[C@H](NC(=O)[C@H](CC(C)C)NC(=O)c1cccc2[nH]ccc12)C(=O)NCC(=O)N[C@@H](CCCNC(=N)N)C(=O)N[C@@H](CC(C)C)C(N)=O`, for which, in test [1], the Activity was found to be 0%.
For the molecule `CC[C@H](C)[C@H](NC(=O)[C@H](CC(C)C)NC(=O)c1nc(N)n[nH]1)C(=O)NCC(=O)N[C@@H](CCCNC(=N)N)C(=O)N[C@@H](CC(C)C)C(N)=O`, the result in test [2] and in test [3] was inactive. For the same molecule, the outcome in test [1] was Active.
`CC[C@H](C)[C@H](NC(=O)[C@H](CC(C)C)NC(=O)CC#N)C(=O)NCC(=O)N[C@@H](CCCNC(=N)N)C(=O)N[C@@H](CC(C)C)C(N)=O`: the result in test [3] was inactive. In test [1], the result was Active.
Regarding `CC[C@H](C)[C@H](NC(=O)[C@H](CC(C)C)NC(=O)Cc1c[nH]c2ccccc12)C(=O)NCC(=O)N[C@@H](CCCNC(=N)N)C(=O)N[C@@H](CC(C)C)C(N)=O`, the Activity in test [1] came out at 0%.
Consider `CC[C@H](C)[C@H](NC(=O)[C@H](CC(C)C)NC(=O)c1ccc(N)nc1)C(=O)NCC(=O)N[C@@H](CCCNC(=N)N)C(=O)N[C@@H](CC(C)C)C(N)=O`, for which the outcome in test [4] and in test [5] was Active.
Take `CC[C@H](C)[C@H](NC(=O)[C@H](CC(C)C)NC(=O)c1cnccn1)C(=O)NCC(=O)N[C@@H](CCCNC(=N)N)C(=O)N[C@@H](CC(C)C)C(N)=O`: in test [3], the outcome was inactive. Moreover, in test [1], the result was Active.
The corresponding values for `CC[C@H](C)[C@H](NC(=O)[C@H](CC(C)C)NC(=O)c1ccc(S(N)(=O)=O)cc1)C(=O)NCC(=O)N[C@@H](CCCNC(=N)N)C(=O)N[C@@H](CC(C)C)C(N)=O` are “inactive” and “Active”.
